{"data": "Measured values from different studies", "organism": "Mycobacterium tuberculosis", "observed": "microbial growth", "note": "Compare with care: the assays were run in different laboratories."}
{"Compound": "CC[C@@H](CO)NCCN[C@@H](CC)CO", "strain": "H37RV", "MIC": "5 µg/mL"}
{"Compound": "Cc1ccc(-c2nc3ccc(C)cn3c2CC(=O)N(C)C)cc1", "strain": "H37RV", "time": "5 days", "MIC": "10 to 11 µM"}
{"Compound": "CO[C@H]1/C=C/O[C@@]2(C)Oc3c(C)c(O)c4c(O)c(c(/C=N/N5CCN(C)CC5)c(O)c4c3C2=O)NC(=O)/C(C)=C\\C=C\\[C@H](C)[C@H](O)[C@@H](C)[C@@H](O)[C@@H](C)[C@H](OC(C)=O)[C@@H]1C", "technique": "resazurin", "strain": "H37RA", "time": "14 days", "MIC": "0.06 µg/mL"}
{"Compound": "C=CCOc1cc(O)cc(O)c1C(=O)[C@@H](C)CC", "technique": "broth dilution", "strain": "H37RV", "MIC": "100 µg/mL"}
{"Compound": "CO[C@H]1/C=C/O[C@@]2(C)Oc3c(C)c(O)c4c(O)c(c(/C=N/N5CCN(C)CC5)c(O)c4c3C2=O)NC(=O)/C(C)=C\\C=C\\[C@H](C)[C@H](O)[C@@H](C)[C@@H](O)[C@@H](C)[C@H](OC(C)=O)[C@@H]1C", "strain": "H37RV", "MIC": "0.85 µg/mL"}
{"Compound": "O=C(NN1C(=O)CSC12CCCCC2)c1[nH]c2ccc(Cl)cc2c1-c1ccccc1", "strain": "ATCC27294 H37RV", "MIC": "16 µM"}
{"Compound": "CN(C)c1ccc(C=NC2=NN(c3ccccc3)C(=O)C2=NNc2nc(-c3ccccc3)cs2)cc1", "technique": "resazurin", "strain": "H37RV", "MIC": "6.25 µg/mL"}
{"Compound": "COC(=O)c1cc(-c2cccc(NC(=S)Nc3ccc(OC)cc3)c2)on1", "strain": "ATCC27294 H37RV", "time": "7 days", "MIC": "2 µg/mL"}
{"Compound": "O=[N+]([O-])c1cn2c(n1)OC[C@@H](OCc1ccc(N3CCCCC3)nc1)C2", "strain": "H37RV", "MIC": "0.4 to 0.8 µg/mL"}
{"Compound": "CO[C@H]1/C=C/O[C@@]2(C)Oc3c(C)c(O)c4c(O)c(c(/C=N/N5CCN(C)CC5)c(O)c4c3C2=O)NC(=O)/C(C)=C\\C=C\\[C@H](C)[C@H](O)[C@@H](C)[C@@H](O)[C@@H](C)[C@H](OC(C)=O)[C@@H]1C", "technique": "resazurin", "strain": "H37RV", "time": "14 days", "MIC": "0.075 µM"}
{"Compound": "NNC(=O)c1ccncc1", "strain": "ATCC27294 H37RV", "MIC": "0.05 µg/mL"}
{"Compound": "Cc1ccc(C)n1-c1ccc(-c2nnco2)cc1", "technique": "broth dilution", "strain": "H37RV", "time": "21 days", "MIC": "4 µg/mL"}
{"Compound": "N#Cc1cc(C(F)(F)F)cc2c(=O)nc(N3CCN(CC4COC4)CC3)sc12", "technique": "resazurin", "strain": "H37RV", "MIC": "> 2 µM"}
{"Compound": "O=C1C(=NNc2nc(-c3ccccc3)cs2)C(N=Cc2ccc([N+](=O)[O-])cc2)=NN1c1ccccc1", "technique": "resazurin", "strain": "H37RV", "MIC": "25 µg/mL"}
{"Compound": "Cc1ccc2nc(C)c(C(=O)NCc3cccc(S(F)(F)(F)(F)F)c3)n2c1", "strain": "H37RV", "time": "5 days", "MIC": "0.2 µM"}
{"Compound": "COc1ccc2cc(-c3nc(C(C)(C)C)[nH]c3-c3ccnc(N)c3)ccc2c1", "strain": "ATCC27294 H37RV", "MIC": "5.4 µM"}
{"Compound": "CO[C@H]1/C=C/O[C@@]2(C)Oc3c(C)c(O)c4c(O)c(c(/C=N/N5CCN(C)CC5)c(O)c4c3C2=O)NC(=O)/C(C)=C\\C=C\\[C@H](C)[C@H](O)[C@@H](C)[C@@H](O)[C@@H](C)[C@H](OC(C)=O)[C@@H]1C", "MIC": "0.02 µg/mL"}
{"Compound": "O=C1C(=NNc2nc(-c3ccccc3)cs2)C(N=Cc2ccc(Cl)cc2)=NN1c1ccccc1", "technique": "resazurin", "strain": "H37RV", "time": "5 days", "MIC": "51.5 µM"}
{"Compound": "O=C(NN1C(=O)CSC12CCC(c1ccccc1)CC2)c1[nH]c2ccc(Cl)cc2c1-c1ccccc1 (stereo not drawn)", "strain": "ATCC27294 H37RV", "MIC": "3.9 µM"}
{"Compound": "CO[C@@H]1[C@@H](OC(N)=O)[C@@H](O)[C@H](Oc2ccc3c(O)c(NC(=O)c4ccc(O)c(CC=C(C)C)c4)c(=O)oc3c2C)OC1(C)C", "technique": "resazurin", "strain": "H37RA", "time": "14 days", "MIC": "8 µg/mL"}
{"Compound": "NNC(=O)c1ccncc1", "technique": "broth dilution", "strain": "H37RV", "time": "21 days", "MIC": "0.25 µg/mL"}
{"Compound": "N#Cc1cc(C(F)(F)F)cc2c(=O)nc(N3CCN(CC4CCC4)CC3)sc12", "technique": "resazurin", "strain": "H37RV", "MIC": "> 2 µM"}
{"Compound": "COC(=O)c1cc(-c2cccc(NC(=S)Nc3ccc(C#N)cc3)c2)on1", "strain": "ATCC27294 H37RV", "time": "7 days", "MIC": "2 µg/mL"}
{"Compound": "NNC(=O)c1ccncc1", "strain": "H37RV", "time": "5 days", "MIC": "0.3 µM"}
{"Compound": "C[C@H]1COc2c(N3CCN(C)CC3)c(F)cc3c(=O)c(C(=O)O)cn1c23", "technique": "resazurin", "strain": "H37RA", "time": "14 days", "MIC": "0.12 µg/mL"}
{"Compound": "OCN(CO)c1nc(N(CO)CO)nc(N(CO)CO)n1", "strain": "H37RV", "time": "7 days", "MIC": "8 to 16 µg/mL"}
{"Compound": "CN(CC[C@H](N)CC(=O)N[C@H]1C=C[C@H](n2ccc(N)nc2=O)O[C@@H]1C(=O)O)C(=N)N", "strain": "H37RA", "MIC": "> 50 µM"}
{"Compound": "COC(=O)c1cc(-c2cccc(NC(=S)Nc3ccc([N+](=O)[O-])cc3)c2)on1", "strain": "ATCC27294 H37RV", "time": "7 days", "MIC": "2 µg/mL"}
{"Compound": "CC(C)[C@H]1CO[C@]23CCN(Cc4ccc(C(F)(F)F)cc4)C[C@H]2CCC(=O)N13", "technique": "resazurin", "strain": "H37RV", "time": "7 days", "MIC": "0.13 µM"}
{"Compound": "C[C@@H]1CN2c3c(cc4c(N5CC[C@@H](O)C5)noc4c3F)CC3(C(=O)NC(=O)NC3=O)[C@H]2[C@H](C)N1C#N", "strain": "H37RV", "MIC": "7.8 µM"}
{"Compound": "CN[C@H](CC(C)C)C(=O)N[C@H]1C(=O)N[C@@H](CC(N)=O)C(=O)N[C@H]2C(=O)N[C@H]3C(=O)N[C@H](C(=O)N[C@H](C(=O)O)c4cc(O)cc(O)c4-c4cc3ccc4O)[C@H](O)c3ccc(c(Cl)c3)Oc3cc2cc(c3O[C@@H]2O[C@H](CO)[C@@H](O)[C@H](O)[C@H]2O[C@H]2C[C@](C)(N)[C@H](O)[C@H](C)O2)Oc2ccc(cc2Cl)[C@H]1O", "strain": "H37RV", "time": "14 days", "MIC": "12.5 µg/mL"}
{"Compound": "c1ccc(-c2nc3cc(Nc4nccn4-c4cc(NC5CCCC5)ncn4)ccc3[nH]2)cc1", "strain": "W4", "MIC": "> 20 µM"}
{"Compound": "Cc1c(Cc2ccc(Cl)c(Cl)c2)c(=O)n2c([nH]c3ccccc32)c1C#N", "technique": "broth dilution", "strain": "H37RV", "MIC": "0.5 µg/mL"}
{"Compound": "O=C(CCNS(=O)(=O)c1ccccc1[N+](=O)[O-])N1CCN(C(c2ccc(F)cc2)c2ccc(F)cc2)CC1", "strain": "ATCC27294 H37RV", "MIC": "> 25 µg/mL"}
{"Compound": "O=[N+]([O-])c1ccc(/C(O)=C/C(=S)S)cc1", "strain": "H37RA", "MIC": "7.8 µg/mL"}
{"Compound": "CC1CCCC2(C1)SCC(=O)N2NC(=O)c1[nH]c2ccc(Cl)cc2c1-c1ccccc1 (stereo not drawn)", "strain": "ATCC27294 H37RV", "MIC": "16 µM"}
{"Compound": "CC1=NN(CNc2ccccn2)C(=O)C1=NNn1c(-c2ccccc2)nc2ccccc2c1=O", "technique": "resazurin", "strain": "H37RV", "MIC": "110 µM"}
{"Compound": "COC(=O)c1cc(-c2cccc(NC(=S)Nc3ccc(C)cc3)c2)on1", "strain": "ATCC27294 H37RV", "time": "7 days", "MIC": "2 µg/mL"}
{"Compound": "Cc1c(Cc2ccc(C(C)(C)C)cc2)c(=O)n2c([nH]c3ccccc32)c1C#N", "technique": "broth dilution", "strain": "H37RV", "MIC": "1 µg/mL"}
{"Compound": "Cc1ccc(C)n1-c1ccc(-c2nnc(-c3c(Cl)cccc3Cl)[nH]2)cc1", "technique": "broth dilution", "strain": "H37RV", "time": "21 days", "MIC": "8 µg/mL"}
{"Compound": "NNC(=O)c1ccncc1", "strain": "ATCC27294 H37RV", "time": "7 days", "MIC": "0.03 µg/mL"}
{"Compound": "COc1cccc(C=NC2=NN(c3ccccc3)C(=O)C2=NNc2nc(-c3ccccc3)cs2)c1", "technique": "resazurin", "strain": "H37RV", "MIC": "12.5 µg/mL"}
{"Compound": "CO[C@H]1/C=C/O[C@@]2(C)Oc3c(C)c(O)c4c(O)c(c(/C=N/N5CCN(C)CC5)c(O)c4c3C2=O)NC(=O)/C(C)=C\\C=C\\[C@H](C)[C@H](O)[C@@H](C)[C@@H](O)[C@@H](C)[C@H](OC(C)=O)[C@@H]1C", "technique": "broth dilution", "MIC": "0.4 µg/mL"}
{"Compound": "COc1nc2ccc(Br)cc2cc1[C@@H](c1ccccc1)[C@@](O)(CCN(C)C)c1cccc2ccccc12", "technique": "resazurin", "strain": "H37RV", "time": "14 days", "MIC": "0.51 µM"}
{"Compound": "Cc1cn2c(C(=O)NCc3ccc(S(F)(F)(F)(F)F)cc3)c(C)nc2s1", "technique": "resazurin", "strain": "H37RV", "MIC": "0.078 µM"}
{"Compound": "COC(=O)c1cc(-c2cccc(NC(=O)Nc3cccc(F)c3)c2)on1", "strain": "ATCC27294 H37RV", "time": "7 days", "MIC": "2 µg/mL"}
{"Compound": "O=C(Nc1ccc2c(c1)OC(F)(F)O2)Nc1ccc(Cl)c(C(F)(F)F)c1", "strain": "H37RV", "MIC": "2 µM"}
{"Compound": "COC(=O)c1cc(-c2cccc(NC(=O)Nc3cc(OC)ccc3OC)c2)on1", "strain": "ATCC27294 H37RV", "time": "7 days", "MIC": "0.5 µg/mL"}
{"Compound": "CC1CCC2(CC1)SCC(=O)N2NC(=O)c1[nH]c2ccc(Cl)cc2c1-c1ccccc1 (stereo not drawn)", "strain": "ATCC27294 H37RV", "MIC": "31 µM"}
{"Compound": "COC(=O)c1cc(-c2cccc(NC(=O)Nc3ccccc3)c2)on1", "strain": "ATCC27294 H37RV", "time": "7 days", "MIC": "4 µg/mL"}
{"Compound": "CCCCCCC/C=C\\[C@H](O)C#CC#C[C@@H](O)CC", "technique": "resazurin", "strain": "ATCC27294 H37RV", "time": "7 days", "MIC": "50.2 µg/mL"}
